Structures are written as SMILES. pIC50: −log10 of the molar value. Calls of active or inactive are those of the source. The rule behind the calls is not given here.

The test system of one series is RAW264.7. As to the kind of experiment: Inhibition of LPS-induced nitric oxide production in mouse RAW264.7 cells at 20 uM after 20 hrs by Griess reaction. Format: functional. To be noted: RAW264.7, 20 h. In outline:
(§1)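 RAW 264.7 cells plated at 5 × 10⁵ cells/mL, grown 24 h, then given LPS (1 µg/mL) plus compound (DMSO vehicle, final ≤0.1%) for 20 h. Supernatant nitrite measured with Griess reagent (1% sulfanilamide in 5% H₃PO₄, 0.1% N-(1-naphthyl)ethylenediamine) at 540 nm against a NaNO₂ standard curve. %inhibition = [1 − sample NO/vehicle-control NO] × 100. IC50 by nonlinear regression.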
(In general: Nitrite, measured by Griess reagent, commonly stands in for NO production.)
`O=C(c1ccc(-n2cc(-c3cc(F)cc(F)c3)nn2)cc1O)N1CCCCC1`: at 20 µM the inhibition was 0%.

Take `CC(C)CCc1cn(-c2ccc(O)c(C(=O)N3CCCCC3)c2)nn1`: at 20 µM the inhibition was 0.9%.

Turning to `O=C(c1cc(-n2cc(-c3cc(F)cc(F)c3)nn2)ccc1O)N1CCCCC1`, at 20 µM the inhibition was 9.1%.

For the molecule `CCCNC(=O)c1ccc(-n2cc(CCC(C)C)nn2)cc1O`, testing at 20 µM gave an inhibition of 7.3%.

As to `CCCNC(=O)c1ccc(-n2cc(-c3ccccc3)nn2)cc1O`, the inhibition (in general, the percentage by which the read-out fell short of the control) at 20 µM amounted to 1.1%.

On to `CCCCCCc1cn(-c2ccc(C(=O)NCCC)c(O)c2)nn1`, for which 20 µM produced 11% inhibition.

Consider `CCCNC(=O)c1cc(-n2cc(-c3ccccc3)nn2)ccc1O`, for which the inhibition at 20 µM is 28.6%.

`CCCNC(=O)c1ccc(-n2cc(-c3cccc(Cl)c3)nn2)cc1O`: 20 µM produced 0% inhibition.

Molecule `CCCNC(=O)c1ccc(-n2cc(-c3cc(F)cc(F)c3)nn2)cc1O` registered an inhibition at 20 µM of 0%.

`O=C(c1cc(-n2cc(-c3cccc(Cl)c3)nn2)ccc1O)N1CCCCC1` displayed an inhibition at 20 µM of 35.4%.

Turning to `CCCCCc1ccc(-c2cn(-c3ccc(C(=O)N4CCCCC4)c(O)c3)nn2)cc1`, at 20 µM the inhibition was 0%.

`CCCCCc1ccc(-c2cn(-c3ccc(C(=O)NCCC)c(O)c3)nn2)cc1` had an inhibition at 20 µM of 0%.

The molecule `CCCCCc1ccc(-c2cn(-c3ccc(O)c(C(=O)NCCC)c3)nn2)cc1` gave an inhibition at 20 µM of 0%.

`O=C(c1ccc(-n2cc(-c3cc(C(F)(F)F)cc(C(F)(F)F)c3)nn2)cc1O)N1CCCCC1` showed an inhibition at 20 µM of 0%.

`CCCCCCc1cn(-c2ccc(O)c(C(=O)NCCC)c2)nn1` displayed an inhibition at 20 µM of 57.9%.

`O=C(c1cc(-n2cc(-c3ccccc3)nn2)ccc1O)N1CCCCC1` showed an inhibition at 20 µM of 11.8%.

`O=C(c1ccc(-n2cc(-c3cccc(Cl)c3)nn2)cc1O)N1CCCCC1` came in with an inhibition at 20 µM of 0%.

As for `CCCCCCc1cn(-c2ccc(O)c(C(=O)N3CCCCC3)c2)nn1`, the inhibition at 20 µM came out at 4.2%.

As for `CCCNC(=O)c1cc(-n2cc(-c3cc(C(F)(F)F)cc(C(F)(F)F)c3)nn2)ccc1O`, the inhibition at 20 µM turned out to be 1.8%.

As for `CCCNC(=O)c1cc(-n2cc(-c3cccc(Cl)c3)nn2)ccc1O`, the inhibition at 20 µM was determined as 33.8%.

Regarding `CCCNC(=O)c1cc(-n2cc(-c3cc(F)cc(F)c3)nn2)ccc1O`, the inhibition at 20 µM was 0%.

Consider `O=C(c1cc(-n2cc(-c3cc(C(F)(F)F)cc(C(F)(F)F)c3)nn2)ccc1O)N1CCCCC1`, for which the inhibition at 20 µM is 94.1%.

`O=C(c1ccc(-n2cc(-c3ccccc3)nn2)cc1O)N1CCCCC1` displayed an inhibition at 20 µM of 0%.

The molecule `CCCNC(=O)c1cc(-n2cc(CCC(C)C)nn2)ccc1O` yielded an inhibition at 20 µM of 22.6%.

In the case of `CCCCCCc1cn(-c2ccc(C(=O)N3CCCCC3)c(O)c2)nn1`, 20 µM produced 8.3% inhibition.

`CC(C)CCc1cn(-c2ccc(C(=O)N3CCCCC3)c(O)c2)nn1` gave an inhibition at 20 µM of 1.9%.

In turn, `CCCCCc1ccc(-c2cn(-c3ccc(O)c(C(=O)N4CCCCC4)c3)nn2)cc1` came in with an inhibition at 20 µM of 18.4%.

Take `CCCNC(=O)c1ccc(-n2cc(-c3cc(C(F)(F)F)cc(C(F)(F)F)c3)nn2)cc1O`: the inhibition at 20 µM was 0%.

The next series deals with RAW264.7. Description: Inhibition of LPS-induced nitric oxide production in mouse RAW264.7 cells after 20 hrs by Griess reaction. Format: functional, cell-based.
Conditions: not given
A digest of the protocol: as §1
With `O=C(c1cc(-n2cc(-c3cc(C(F)(F)F)cc(C(F)(F)F)c3)nn2)ccc1O)N1CCCCC1`, the Activity result was “Dose-dependent effect”.

The series is the same for the next values; noted with them: RAW264.7, 20 h.
On to `O=C(c1ccc(-n2cc(-c3cc(F)cc(F)c3)nn2)cc1O)N1CCCCC1`, for which the pIC50 (as a rule, the IC50 on a negative log10 scale, so that one unit is a factor of ten) is less than 4.70.

In turn, `CC(C)CCc1cn(-c2ccc(O)c(C(=O)N3CCCCC3)c2)nn1` gave a negative-log IC50 (pIC50) of less than 4.70.

`O=C(c1cc(-n2cc(-c3cc(F)cc(F)c3)nn2)ccc1O)N1CCCCC1` gave a pIC50 of less than 4.70.

In turn, `CCCNC(=O)c1ccc(-n2cc(CCC(C)C)nn2)cc1O` gave a negative-log IC50 (pIC50) of less than 4.70.

For the molecule `CCCNC(=O)c1ccc(-n2cc(-c3ccccc3)nn2)cc1O`, the pIC50 is less than 4.70.

Turning to `CCCCCCc1cn(-c2ccc(C(=O)NCCC)c(O)c2)nn1`, the pIC50 was less than 4.70.

Take `CCCNC(=O)c1cc(-n2cc(-c3ccccc3)nn2)ccc1O`: the pIC50 is less than 4.70.

For the molecule `CCCNC(=O)c1ccc(-n2cc(-c3cccc(Cl)c3)nn2)cc1O`, the pIC50 is less than 4.70.

Molecule `CCCNC(=O)c1ccc(-n2cc(-c3cc(F)cc(F)c3)nn2)cc1O` gave a pIC50 of less than 4.70.

With `O=C(c1cc(-n2cc(-c3cccc(Cl)c3)nn2)ccc1O)N1CCCCC1`, the pIC50 was less than 4.70.

The molecule `CCCCCc1ccc(-c2cn(-c3ccc(C(=O)N4CCCCC4)c(O)c3)nn2)cc1` had a negative-log IC50 (pIC50) of less than 4.70.

For `CCCCCc1ccc(-c2cn(-c3ccc(C(=O)NCCC)c(O)c3)nn2)cc1`, the pIC50 was less than 4.70.

`CCCCCc1ccc(-c2cn(-c3ccc(O)c(C(=O)NCCC)c3)nn2)cc1` showed a pIC50 of less than 4.70.

As to `O=C(c1ccc(-n2cc(-c3cc(C(F)(F)F)cc(C(F)(F)F)c3)nn2)cc1O)N1CCCCC1`, the pIC50 is less than 4.70.

`CNC(=N)NCCC[C@H](N)C(=O)O` [TILARGININE] showed a pIC50 of 4.70.

As to `CCCCCCc1cn(-c2ccc(O)c(C(=O)NCCC)c2)nn1`, the pIC50 is 4.71. The pIC50 values of the last two molecules are within 0.2 log units of each other.

Take `O=C(c1cc(-n2cc(-c3ccccc3)nn2)ccc1O)N1CCCCC1`: the pIC50 is less than 4.70.

For `O=C(c1ccc(-n2cc(-c3cccc(Cl)c3)nn2)cc1O)N1CCCCC1`, the pIC50 was less than 4.70.

Molecule `CCCCCCc1cn(-c2ccc(O)c(C(=O)N3CCCCC3)c2)nn1` gave a pIC50 of less than 4.70.

Molecule `CCCNC(=O)c1cc(-n2cc(-c3cc(C(F)(F)F)cc(C(F)(F)F)c3)nn2)ccc1O` gave a pIC50 of less than 4.70.

The molecule `CCCNC(=O)c1cc(-n2cc(-c3cccc(Cl)c3)nn2)ccc1O` had a pIC50 of less than 4.70.

`CCCNC(=O)c1cc(-n2cc(-c3cc(F)cc(F)c3)nn2)ccc1O`: the pIC50 was less than 4.70.

For the molecule `O=C(c1cc(-n2cc(-c3cc(C(F)(F)F)cc(C(F)(F)F)c3)nn2)ccc1O)N1CCCCC1`, the pIC50 was 4.89.

As to `O=C(c1ccc(-n2cc(-c3ccccc3)nn2)cc1O)N1CCCCC1`, the pIC50 was less than 4.70.

`CCCNC(=O)c1cc(-n2cc(CCC(C)C)nn2)ccc1O` showed a pIC50 of less than 4.70.

`CCCCCCc1cn(-c2ccc(C(=O)N3CCCCC3)c(O)c2)nn1` had a pIC50 of less than 4.70.

`CC(C)CCc1cn(-c2ccc(C(=O)N3CCCCC3)c(O)c2)nn1`: the pIC50 is less than 4.70.

Regarding `CCCCCc1ccc(-c2cn(-c3ccc(O)c(C(=O)N4CCCCC4)c3)nn2)cc1`, the pIC50 was less than 4.70.

`CCCNC(=O)c1ccc(-n2cc(-c3cc(C(F)(F)F)cc(C(F)(F)F)c3)nn2)cc1O` had a pIC50 of less than 4.70.

The next series concerns RAW264.7. Description: Cytotoxicity against mouse RAW264.7 cells assessed as cell viability upto 15 uM after 24 hrs by MTT assay. Format: cell-based. To be noted: raw264.7, 24 h. In outline:
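RAW 264.7 macrophages exposed to compound for 24 h, and viability then read by MTT assay.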
(In general: Formazan colour is commonly taken as a measure of viable cells.)
As for `O=C(c1cc(-n2cc(-c3cc(C(F)(F)F)cc(C(F)(F)F)c3)nn2)ccc1O)N1CCCCC1`, the Activity entry is listed as “Non-toxic”.

Another series relates to RAW264.7. Description: Inhibition of LPS-induced iNOS protein expression in mouse RAW264.7 cells after 16 hrs by Western blot. Format: functional, cell-based.
Conditions: not given
A digest of the protocol: (§2)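 RAW 264.7 cells stimulated with LPS (1 µg/mL) with or without several compound concentrations. Total RNA collected at 4 h and analysed for iNOS mRNA by RT-PCR. Protein collected at 16 h and analysed for iNOS by western blot, with β-actin as reference.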
In general terms: A western blot detects proteins with antibodies after separation by electrophoresis.
Take `O=C(c1cc(-n2cc(-c3cc(C(F)(F)F)cc(C(F)(F)F)c3)nn2)ccc1O)N1CCCCC1`: the inhibition result was “Dose-dependent effect”.

The subject of another series is RAW264.7. As to the kind of experiment: Inhibition of LPS-induced iNOS mRNA expression in mouse RAW264.7 cells after 4 hrs by RT-PCR.
Conditions: not given
Format: functional, cell-based. A digest of the protocol:
as §2
Consider `O=C(c1cc(-n2cc(-c3cc(C(F)(F)F)cc(C(F)(F)F)c3)nn2)ccc1O)N1CCCCC1`, for which the inhibition entry is “Dose-dependent effect”.

Another series has as its system RAW264.7. Description: Inhibition of LPS-induced iNOS protein expression in mouse RAW264.7 cells at 15 uM after 16 hrs by Western blot.
Conditions: not given
Format: functional, cell-based. In outline: as §2
Turning to `O=C(c1cc(-n2cc(-c3cc(C(F)(F)F)cc(C(F)(F)F)c3)nn2)ccc1O)N1CCCCC1`, the inhibition result was “Active”.

The test system of the next series is RAW264.7. As to the kind of experiment: Inhibition of LPS-induced iNOS mRNA expression in mouse RAW264.7 cells at 15 uM after 4 hrs by RT-PCR. Format: functional, cell-based.
Conditions: not given
A digest of the protocol: as §2
`O=C(c1cc(-n2cc(-c3cc(C(F)(F)F)cc(C(F)(F)F)c3)nn2)ccc1O)N1CCCCC1`: the inhibition entry was “Active”.

The values are drawn from ChEMBL document CHEMBL1759885, “Syntheses of 1,2,3-triazolyl salicylamides with inhibitory activity on lipopolysaccharide-induced nitric oxide production” (Bioorg Med Chem Lett, 2011).
